The record followed here is ChEMBL document CHEMBL1125714, “Novel class of amino acid antagonists at non-N-methyl-D-aspartic acid excitatory amino acid receptors. Synthesis, in vitro and in vivo pharmacology, and neuroprotection” (J Med Chem, 1991).

The species entered for experiment [1] is Rattus norvegicus. Briefly: Neuroprotective effect evaluated for excitatory amino acid receptor antagonism with the concentration at 1 uL in the corpus striatum of 9 rats with glutamic acid decarboxylase as the marker enzyme. Format: functional. The method, boiled down:
(§1)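 […]-anaesthetised rats (4 mL/kg ip), stereotaxic cannula into corpus striatum; 1 µL infused containing kainate (10 nmol), quinolinic acid (300 nmol) or AMPA (100 nmol), with or without co-infused antagonist. After 3-day recovery, striata were homogenised in 50 mM Tris-HCl pH 7.4 with 0.2% Triton X-100 and spun 10000g for 10 min. Choline acetyltransferase or glutamic acid decarboxylase activity was reported as % remaining versus non-lesioned striatum.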

Experiment [2] is filed under the species Rattus norvegicus. Description: Neuroprotective effect evaluated for excitatory amino acid receptor antagonism with the concentration at 1 uL in the corpus striatum of 9 rats with choline acetyltransferase as the marker enzyme. Format: functional. A digest of the protocol:
as §1

Experiment [3] can be described thus: Inhibition of the binding of radioligand [3H]AMPA in the presence of the compound. at Non N-methyl-D-aspartate glutamate receptor. A digest of the protocol: (§2)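 Rat brain membrane [3H]AMPA binding run with 100 mM isothiocyanate present, so both high- and low-affinity AMPA sites are detected. Competitors were tested over concentration ranges of 1–1000 μM, and the IC50 was calculated from displacement data.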

The target in experiment [4] is Glutamate receptor ionotropic AMPA (Homo sapiens, UniProt P42261+P42262+P42263+P48058). Briefly: Inhibition of the binding of radioligand [3H]AMPA in the presence at low-affinity AMPA receptor sites. Format: protein-complex assay.
Experiment [5] is filed under the species Rattus norvegicus. Description: Neuroprotective effect evaluated for excitatory amino acid receptor antagonism with the concentration at 1 uL in the corpus striatum of 3 rats with choline acetyltransferase as the marker enzyme. The class given is functional. The method, boiled down: (§3)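 Rat corpus striatum, stereotaxic infusion under […] anaesthesia (4 mL/kg ip). 1 μL solution held KAIN 10 nmol, quinolinic acid 300 nmol or AMPA 100 nmol, with or without antagonist 150 nmol. After 3 days recovery, striatum was homogenized in Tris-HCl/Triton X-100 and spun at 10000g. Choline acetyltransferase and glutamic acid decarboxylase activities were read as percent of non-lesioned tissue.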

Experiment [6] is filed under the species Rattus norvegicus. Description: Neuroprotective effect evaluated for excitatory amino acid receptor antagonism with the concentration at 1 uL in the corpus striatum of 3 rats with glutamic acid decarboxylase as the marker enzyme. The class given is functional. A digest of the protocol:
as §3

Experiment [7] is filed under the species Rattus norvegicus. Description: Neuroprotective effect evaluated for excitatory amino acid receptor antagonism with the concentration at 1 uL in the corpus striatum of 5 rats with choline acetyltransferase as the marker enzyme. The class given is functional. The method, boiled down:
as §1

Experiment [8] is filed under the species Rattus norvegicus. Description: Neuroprotective effect evaluated for excitatory amino acid receptor antagonism with the concentration at 1 uL in the corpus striatum of 5 rats with glutamic acid decarboxylase as the marker enzyme. Format: functional. A digest of the protocol:
as §1

For experiment [9], the species on record is Rattus norvegicus. Description: Neuroprotective effect evaluated for excitatory amino acid receptor antagonism with the concentration at 1 uL in the corpus striatum of 7 rats with glutamic acid decarboxylase as the marker enzyme. Format: functional. A digest of the protocol: as §1
For experiment [10], the species on record is Rattus norvegicus. Briefly: Neuroprotective effect evaluated for excitatory amino acid receptor antagonism with the concentration at 1 uL in the corpus striatum of 7 rats with choline acetyltransferase as the marker enzyme. Format: functional. A digest of the protocol:
as §1

The species entered for experiment [11] is Rattus norvegicus. Description: Neuroprotective effect evaluated for excitatory amino acid receptor antagonism with the concentration at 1 uL in the corpus striatum of 14 rats with choline acetyltransferase as the marker enzyme. Format: functional. Also on record: concentration or dose not given beside the values. A digest of the protocol: as §1
For experiment [12], the species on record is Rattus norvegicus. Description: Neuroprotective effect evaluated for excitatory amino acid receptor antagonism with the concentration at 1 uL in the corpus striatum of 14 rats with glutamic acid decarboxylase as the marker enzyme. The class given is functional. A digest of the protocol:
as §1

Experiment [13] can be described thus: Inhibition of the binding of radioligand [3H]AMPA in the presence at Non N-methyl-D-aspartate glutamate receptor. The method, boiled down:
as §2

Each structure is given as a SMILES string. Where “and” joins values, the source holds several entries; their conditions need not be identical. Equal values may be shown once.

For `Cc1onc(O)c1CC(N)C(=O)O.Cc1onc(O)c1Cn1oc(C)c(CC(N)C(=O)O)c1=O` (stereo unspecified), the Enzyme activity is reported as 39% in the experiment filed under Rattus norvegicus [1] and 53% in the experiment filed under Rattus norvegicus [2].

`Cc1onc(O)c1Cn1oc(C)c(CC(N)C(=O)O)c1=O` (stereo unspecified): the half-inhibitory concentration (IC50) is 29 µM in [3] and 335 µM in experiment [4]. For `Cc1onc(OCC(=O)O)c1CC(N)C(=O)O.O=C(O)c1cccnc1C(=O)O` (stereo unspecified), the Enzyme activity in the experiment filed under Rattus norvegicus [5] stood at 52%; in the experiment listed under Rattus norvegicus [6], 64%. Turning to `Cc1onc(O)c1Cn1oc(C)c(CC(N)C(=O)O)c1=O.O=C(O)c1cccnc1C(=O)O` (stereo unspecified), the Enzyme activity in the experiment filed under Rattus norvegicus [7] stood at 50%; in the experiment listed under Rattus norvegicus [8] it was 49%. Consider `Cc1onc(O)c1CC(N)C(=O)O.O=C(O)C1CN(CCCP(=O)(O)O)CCN1` (stereo unspecified), for which the results for the Enzyme activity in the experiment filed under Rattus norvegicus [9] and in the experiment filed under Rattus norvegicus [10] were 50% and 55%, respectively. In the case of `Cc1onc(O)c1CC(N)C(=O)O.Cc1onc(OCC(=O)O)c1CC(N)C(=O)O` (stereo unspecified), the Enzyme activity in the experiment listed under Rattus norvegicus [11] came to 68%; in the experiment filed under Rattus norvegicus [12], 62%. Turning to `O=C(O)C1CN(CCCP(=O)(O)O)CCN1.O=C(O)c1cccnc1C(=O)O` (stereo unspecified), the Enzyme activity in the experiment filed under Rattus norvegicus [7] was determined as 98%; in the experiment filed under Rattus norvegicus [8] it was 99%. As to `Cc1onc(OCC(=O)O)c1CC(N)C(=O)O` (stereo unspecified), the IC50 in [4] was 98 µM; in [13], 90 µM. For the molecule `Cc1onc(O)c1CC(N)C(=O)O` [(R,S)-AMPA], in the experiment filed under Rattus norvegicus [11], the Enzyme activity was 53% and 40%.

For the molecule `C=C(C)[C@H]1CN[C@H](C(=O)O)[C@H]1CC(=O)O` [KAINIC ACID], the Enzyme activity in the experiment filed under Rattus norvegicus [9] was determined as 44%; in the experiment listed under Rattus norvegicus [10] it was 34%. For the molecule `O=C(O)c1cccnc1C(=O)O` [QUINOLINIC ACID], the Enzyme activity in the experiment filed under Rattus norvegicus [11] was 61%; in the experiment filed under Rattus norvegicus [12] it was 53%.

As a reminder, the IC50 is the concentration at which inhibition is half-maximal.
